According to ChEMBL document CHEMBL1134494, “2-Amino-6-arylsulfonylbenzonitriles as non-nucleoside reverse transcriptase inhibitors of HIV-1” (J Med Chem, 2001):

Experiments:
[1] = target: Human immunodeficiency virus type 1 reverse transcriptase (Human immunodeficiency virus 1, UniProt Q72547); experiment: Inhibitory activity against HIV-1 reverse transcriptase
Outline: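 Recombinant HIV RT at 1 nM was combined with 40 nM Eu-chelate-labeled biotinylated DNA primer/RNA template and 100 nM Cy5-dUTP. Reactions were started with enzyme.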

MT4 [2] = experiment: Antiviral activity against HIV-1 infected MT-4 cells; no significant activity uM; assay type: functional, cell-based; settings: Homo sapiens
Outline: (§1)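 HTLV-1-transformed MT4 cells were infected with HIV-1 strain 3B at 100× the amount giving a 50% drop in cell growth. They were cultured 5 days with a range of compound concentrations. IC50 is the concentration restoring 50% of infected-cell growth (cytopathic effect) relative to uninfected MT4 controls.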

MT4 [3] = experiment: Antiviral activity against HIV-1 infected MT-4 cells; No significant activity uM; assay type: functional, cell-based; settings: Homo sapiens; outline: as §1
HeLa [4] = experiment: Antiviral activity against K103N mutant virus in the HeLa MAGI assay.; assay type: functional, cell-based, Homo sapiens
Outline: (§2)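 Isogenic recombinant HIV-1 strains carrying the listed RT mutations were tested against the test compounds in HeLa MAGI indicator cells. Beta-galactosidase was quantified by activation of a chemiluminescent substrate 3 days after infection. IC50 was the concentration inhibiting 50% of the HIV-1-induced beta-galactosidase signal relative to untreated controls. It was determined for each recombinant virus.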

HeLa [5] = experiment: Antiviral activity against Y181C mutant virus in the HeLa MAGI assay.; assay type: functional, cell-based, Homo sapiens; outline: as §2
HeLa [6] = experiment: Antiviral activity against Y188C mutant virus in the HeLa MAGI assay.; assay type: functional, cell-based, Homo sapiens; outline: as §2
HeLa [7] = experiment: Antiviral activity against V106A/Y181C mutant virus in the HeLa MAGI assay.; assay type: functional, cell-based, Homo sapiens; outline: as §2
HeLa [8] = experiment: Antiviral activity against V108I mutant virus in the HeLa MAGI assay.; assay type: functional, cell-based, Homo sapiens; outline: as §2
HeLa [9] = experiment: Antiviral activity against K103N/P225H mutant virus in the HeLa MAGI assay.; assay type: functional, cell-based, Homo sapiens; outline: as §2
HeLa [10] = experiment: Antiviral activity against P236L mutant virus in the HeLa MAGI assay.; assay type: functional, cell-based, Homo sapiens; outline: as §2
HeLa [11] = experiment: Antiviral activity against G190A mutant virus in the HeLa MAGI assay.; assay type: functional, cell-based, Homo sapiens; outline: as §2
HeLa [12] = experiment: Antiviral activity against wild-type HIV-1 in the HeLa MAGI assay.; assay type: functional, cell-based; settings: Homo sapiens
Outline: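 HeLa MAGI cells were infected with isogenic recombinant HIV-1. After 3 days, β-galactosidase was quantified by chemiluminescent substrate activation. IC50 is the concentration inhibiting 50% of the HIV-1-induced β-galactosidase signal relative to untreated controls.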

HeLa [13] = experiment: Antiviral activity against V106A mutant virus in the HeLa MAGI assay.; assay type: functional, cell-based, Homo sapiens; outline: as §2
HeLa [14] = experiment: Antiviral activity against K103N/V108I mutant virus in the HeLa MAGI assay.; assay type: functional, cell-based, Homo sapiens; outline: as §2
HeLa [15] = experiment: Antiviral activity against V108I/Y181C mutant virus in the HeLa MAGI assay.; assay type: functional, cell-based, Homo sapiens; outline: as §2
HeLa [16] = experiment: Antiviral activity against K103N/Y181C mutant virus in the HeLa MAGI assay.; assay type: functional, cell-based, Homo sapiens; outline: as §2
HeLa [17] = experiment: Antiviral activity against K103N/L100I mutant virus in the HeLa MAGI assay.; assay type: functional, cell-based, Homo sapiens; outline: as §2
HeLa [18] = experiment: Antiviral activity against E138K mutant virus in the HeLa MAGI assay.; assay type: functional, cell-based, Homo sapiens; outline: as §2
[19] = test system: Human immunodeficiency virus 1; experiment: Antiviral activity against HIV-1 infected human MT-4 cells.; assay type: functional, organism-based; settings: Human immunodeficiency virus 1, MT4; outline: as §1
MT4 [20] = experiment: Cell culture cytotoxicity against MT-4 cells.; assay type: functional, cell-based; settings: Homo sapiens
Outline: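 MT4 cells were exposed to compound in parallel with the 5-day HIV-1 strain 3B cytopathic-effect assay. Compound-induced cytotoxicity is reported as the cell culture cytotoxicity IC50 (CCIC50).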

MT4 [21] = experiment: Antiviral activity against HIV-1 infected MT-4 cells at a dose of 5 uM; assay type: functional; settings: Homo sapiens
[22] = target: Human immunodeficiency virus type 1 reverse transcriptase (Human immunodeficiency virus 1) (UniProt Q72547); experiment: Inhibitory activity against HIV-1 reverse transcriptase; no significant activity uM
Outline: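 Recombinant HIV RT at 1 nM was added to start 50 µL reactions. Cy5-dUMP incorporation was followed for 30 min by time-resolved energy transfer (excitation 340 nm, emission 665 nm).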

Compound	IC50 [1]	IC50 (HeLa [4])	IC50 (HeLa [5])	IC50 (HeLa [6])	IC50 (HeLa [7])	IC50 (HeLa [8])	IC50 (HeLa [9])	IC50 (HeLa [10])	IC50 (HeLa [11])	IC50 (HeLa [12])	IC50 (HeLa [13])	IC50 (HeLa [14])	IC50 (HeLa [15])	IC50 (HeLa [16])	IC50 (HeLa [17])	IC50 (HeLa [18])	IC50 [19]	IC50 (MT4 [20])	further results
COc1ccc(Sc2cccc(N)c2C#N)cc1	> 17000 nM	–	–	–	–	–	–	–	–	–	–	–	–	–	–	–	–	–	NS (MT4 [2]): no significant activity
O=[N+]([O-])c1ccccc1[S+]([O-])c1ccccc1[N+](=O)[O-]	–	–	–	–	–	–	–	–	–	–	–	–	–	–	–	–	–	–	NS (MT4 [3]): No significant activity
Cc1ccnc2c1NC(=O)c1cccnc1N2C1CC1 [NEVIRAPINE]	–	7100 nM	> 10000 nM	2200 nM	> 10000 nM	340 nM	10000 nM	56 nM	> 10000 nM	89 nM	~10000 nM	21000 nM	> 10000 nM	> 50000 nM	10000 nM	72 nM	–	–	–
COc1cc(C)cc(S(=O)(=O)c2cccc(N)c2C#N)c1	10 nM	1800 nM	13000 nM	300 nM	420 nM	29 nM	7800 nM	8 nM	87 nM	14 nM	2.9 nM	16000 nM	14000 nM	> 50000 nM	19000 nM	29 nM	50 nM	94000 nM	–
COc1cc(C(F)(F)F)cc(S(=O)(=O)c2cccc(N)c2C#N)c1	40 nM	10500 nM	36000 nM	400 nM	2100 nM	120 nM	5500 nM	7 nM	660 nM	63 nM	13 nM	10000 nM	36000 nM	> 50000 nM	5000 nM	80 nM	90 nM	164000 nM	–
Cc1cc(Br)cc(S(=O)(=O)c2cccc(N)c2C#N)c1	3 nM	970 nM	10000 nM	1700 nM	77 nM	11 nM	13000 nM	11 nM	31 nM	9 nM	1.5 nM	15000 nM	18000 nM	> 50000 nM	16000 nM	15 nM	20 nM	133000 nM	–
N#Cc1c(N)cccc1Sc1cc(Cl)cc(Cl)c1	120 nM	–	–	–	–	–	–	–	–	–	–	–	–	–	–	–	–	3000 nM	inhibition at 5 µM (MT4 [21]): 62%
N#Cc1c(N)cccc1S(=O)(=O)c1cccc2ccccc12	1000 nM	2300 nM	29000 nM	180 nM	230 nM	30 nM	2800 nM	2 nM	200 nM	14 nM	5.4 nM	3500 nM	66000 nM	> 50000 nM	1700 nM	68 nM	3320 nM	> 200000 nM	–
O=C1Nc2ccc(Cl)cc2[C@@](C#CC2CC2)(C(F)(F)F)O1 [EFAVIRENZ]	–	24 nM	1.8 nM	1.2 nM	3.3 nM	1.4 nM	130 nM	0.5 nM	6.4 nM	0.9 nM	1.5 nM	74 nM	3.3 nM	42 nM	1600 nM	0.8 nM	–	–	–
N#Cc1c(N)cccc1S(=O)(=O)c1cc(Cl)cc(Cl)c1	30 nM	8300 nM	50000 nM	140 nM	1800 nM	47 nM	3800 nM	2.5 nM	84 nM	37 nM	6.2 nM	4000 nM	58000 nM	> 50000 nM	5500 nM	85 nM	70 nM	> 200000 nM	–
Cc1ccccc1Sc1cccc(N)c1C#N	–	–	–	–	–	–	–	–	–	–	–	–	–	–	–	–	16000 nM	> 40000 nM	NS [22]: no significant activity
Cc1cc(Cl)cc(S(=O)(=O)c2cccc(N)c2C#N)c1	5 nM	3600 nM	14000 nM	400 nM	210 nM	17 nM	19000 nM	10 nM	40 nM	15 nM	2.8 nM	33000 nM	13000 nM	> 50000 nM	20000 nM	15 nM	30 nM	> 200000 nM	–
Cc1cc(C)cc(S(=O)(=O)c2cccc(N)c2C#N)c1	–	1100 nM	14000 nM	210 nM	490 nM	17 nM	3300 nM	5 nM	30 nM	11 nM	2.4 nM	4800 nM	13000 nM	> 50000 nM	3000 nM	17 nM	10 nM	> 200000 nM	–
